Source: article PMC9674229 (Proceedings of the National Academy of Sciences of the …, 2022)

Tests used:
[1] = test system: spinal cord transient firing neurons; conditions: cited from earlier work
[2] = test system: Y1 receptors; conditions: intrathecal; rodent models of chronic pain; cited from earlier work
[3] = test system: light touch-evoked pERK in ipsilateral dorsal horn neurons; experiment: light touch-evoked pERK immunoreactivity in dorsal horn, SNI, intrathecal agents; format: in vivo, mouse; conditions: intrathecal coadministration of BIBO 3304 10.0 µg with [Leu^31, Pro^34]-NPY 10.0 µg; n = 4 to 6 mice/group
[4] = test system: SNI mice (cold allodynia); experiment: cold withdrawal duration; format: in vivo, mouse; conditions: intrathecal coadministration of BIBO 3304 10.0 µg with [Leu^31, Pro^34]-NPY 10.0 µg; n = 4 to 11 mice/group
[5] = test system: SNI mice (mechanical allodynia); experiment: mechanical withdrawal threshold; format: in vivo, mouse; conditions: intrathecal coadministration of BIBO 3304 10.0 µg with [Leu^31, Pro^34]-NPY 10.0 µg; n = 4 to 11 mice/group
[6] = test system: inhibitory DREADD hM4DGi in spinal Y1-INs; experiment: chemogenetic inhibition of Y1-INs: cold; format: in vivo, mouse; conditions: CNO 3 mg/kg i.p., n = 7 mice/group
Method in brief: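 Npy1rCre mice were given intraspinal AAV8-hSyn-DIO-hM4DGi into the left lumbar (L3–L4) DH, which expresses Gi-DREADD in Y1-INs. CNO 3 mg/kg i.p. was dosed pre- or post-SNI. Cold sensitivity was scored as the withdrawal response to a 10 μL acetone droplet on the lateral hindpaw. Analysis used two-way ANOVA and Holm-Sidak post hoc tests; data are means ± SEM.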

[7] = test system: DREADD; conditions: CNO 3 mg/kg; cited from earlier work
[8] = test system: inhibitory DREADD hM4DGi in spinal Y1-INs; experiment: chemogenetic inhibition of Y1-INs: mechanical withdrawal threshold; format: in vivo, mouse; conditions: CNO 3 mg/kg i.p., n = 7 mice/group
Method in brief: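 Adult Npy1rCre mice received intraspinal Cre-dependent AAV8-hSyn-DIO-hM4DGi (mCherry-tagged) into the left lumbar DH at L3–L4. CNO (3 mg/kg, i.p.) was given either before or after SNI. Calibrated von Frey filaments were applied to the lateral hindpaw to measure withdrawal thresholds. Statistics used two-way ANOVA with Holm-Sidak post hoc tests, and data are shown as means ± SEM.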

[9] = test system: excitatory DREADD hM3DGq in spinal Y1-INs; experiment: chemogenetic activation of Y1-INs: conditioned place aversion; format: in vivo, mouse; conditions: CNO 3 mg/kg i.p., uninjured mice, n = 10 to 11 mice/group
[10] = test system: inhibitory DREADD hM4DGi in spinal Y1-INs; experiment: chemogenetic inhibition of Y1-INs: light touch-evoked pERK; format: in vivo, mouse; conditions: CNO 3 mg/kg i.p., SNI mice, n = 7 mice/group
Method in brief: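 Y1-INs in Npy1rCre mice were targeted by left lumbar (L3–L4) DH injection of AAV8-hSyn-DIO-hM4DGi. In SNI mice, CNO (3 mg/kg i.p.) was followed by light brushing of the lateral hindpaw. Ipsilateral lumbar DH sections were then immunostained for pERK and quantified in the superficial laminae. Groups were compared by unpaired two-tailed Student's t test; data are means ± SEM.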

[11] = test system: excitatory DREADD hM3DGq in spinal Y1-INs; experiment: chemogenetic activation of Y1-INs: open field testing; format: in vivo, mouse; conditions: CNO 3 mg/kg, 60 min, n = 6 mice/group
Method in brief: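 Uninjured Npy1rCre mice carried left lumbar dorsal-horn Cre-dependent hM3DGq or mCherry virus. Immediately after CNO (3 mg/kg, i.p.), mice were placed in a novel open field for 60 min. […] Averaged activity shown as heat maps. Student's unpaired two-tailed t test.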

[12] = test system: inhibitory DREADD hM4DGi in spinal Y1-INs; experiment: chemogenetic inhibition of Y1-INs: conditioned place preference; format: in vivo, mouse; conditions: CNO 3 mg/kg i.p., SNI mice, n = 10 to 11 mice/group
Method in brief: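 SNI Npy1rCre mice carried either intraspinal (left lumbar DH) Cre-dependent hM4DGi or control mCherry virus. After conditioning with CNO (3 mg/kg i.p.) paired to one chamber, time spent in the CNO-paired chamber was recorded. Groups were compared with an unpaired two-tailed Student's t test; data are means ± SEM.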

[13] = test system: excitatory DREADD hM3DGq in spinal Y1-INs; experiment: chemogenetic activation of Y1-INs: spontaneous nocifensive behavior; format: in vivo, mouse; conditions: CNO 3 mg/kg i.p., n = 3 to 5 mice/group
Method in brief: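 Cre-dependent AAV8-hSyn-DIO-hM3DGq-mCitrine or mCherry control virus was injected into the left lumbar dorsal horn of uninjured Npy1rCre mice. CNO (3 mg/kg, i.p.) or saline was given, then behaviour was videotaped. Scored: nocifensive acts (lifting, flapping, shaking, licking, guarding) and itch-like acts (biting, scratching), each directed to the ipsilateral or contralateral hind limb. Three-way RM ANOVA, Holm-Sidak post hoc.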

[14] = test system: excitatory DREADD hM3DGq in spinal Y1-INs; experiment: chemogenetic activation of Y1-INs: cold; format: in vivo, mouse; conditions: CNO 3 mg/kg, uninjured mice, n = 8 mice/group
Method in brief: (§1)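 Npy1rCre mice were given an intraspinal injection of Cre-dependent AAV8-hSyn-DIO-hM3DGq-mCitrine into the left lumbar dorsal horn; controls received mCherry virus. Mice were uninjured. CNO 3 mg/kg was given i.p. before testing. Assays: von Frey filaments to the lateral hindpaw (mechanical); a 10 μL acetone droplet to the lateral hindpaw, scoring withdrawal (cold); 52.5 C hotplate (heat). Holm-Sidak post hoc tests.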

[15] = test system: excitatory DREADD hM3DGq in spinal Y1-INs; experiment: chemogenetic activation of Y1-INs: mechanical; format: in vivo, mouse; conditions: CNO 3 mg/kg, uninjured mice, n = 8 mice/group
Method in brief: as §1

[16] = test system: excitatory DREADD hM3DGq in spinal Y1-INs; experiment: chemogenetic activation of Y1-INs: heat; format: in vivo, mouse; conditions: CNO 3 mg/kg, uninjured mice, n = 8 mice/group
Method in brief: as §1

NCC1(CC(=O)O)CCCCC1 [gabapentin]
frequency and amplitude of sEPSCs [1]: reducing both the frequency and amplitude of sEPSCs

neuropeptide Y [NPY]
behavioral and spinal molecular signs of hyperalgesia [2]: reduces the behavioral and spinal molecular signs of hyperalgesia

NC(=O)NCc1ccc(CNC(=O)[C@@H](CCCN=C(N)N)NC(=O)C(c2ccccc2)c2ccccc2)cc1 [BIBO 3304]
effect on Y1 agonist-induced reduction of light touch-evoked pERK [3]: this effect is abolished with coadministration of the Y1 antagonist | effect on Y1 agonist-induced cold anti-allodynia [4]: abolishes | effect on Y1 agonist-induced mechanical anti-allodynia [5]: abolishes

C[N+]1([O-])CCN(C2=Nc3cc(Cl)ccc3Nc3ccccc32)CC1 [CNO, clozapine N-oxide]
SNI-induced cold hypersensitivity ([6]; post-SNI): abolished both mechanical and cold hypersensitivity | cold withdrawal thresholds before SNI ([6]; pre-SNI): does not alter mechanical or cold withdrawal thresholds before SNI | time to alter DREADD-dependent neuronal activity [7]: ≤ 15 min | SNI-induced mechanical hypersensitivity ([8]; post-SNI): abolished both mechanical and cold hypersensitivity | mechanical withdrawal thresholds before SNI ([8]; pre-SNI): does not alter mechanical or cold withdrawal thresholds before SNI | conditioned place aversion [9]: produced a robust CPA | light touch-evoked pERK in the superficial DH [10]: reduced light-touch evoked pERK in the superficial DH | grooming-like behaviors (stereotypic episode activity count) [11]: increased grooming-like (stereotypic episode activity count) behaviors | movement in open field [11]: continuous movement | rest in open field [11]: lack of rest | conditioned place preference (time in CNO-paired chamber) ([12]; control virus (mCherry)): but not control virus (mCherry) spent more time in the CNO-paired chamber | conditioned place preference (time in CNO-paired chamber) ([12]; hM4DGi): spent more time in the CNO-paired chamber | spontaneous nocifensive behaviors ([13]; control (mCherry) virus): but not control (mCherry) virus | itch-like (biting or scratching) behaviors ([13]; hM3DGq, uninjured mice): but not itch-like (biting or scratching) behaviors | spontaneous nocifensive behaviors, contralateral hind limb ([13]; hM3DGq, uninjured mice): but not contralateral, hind limb | cold (acetone droplet withdrawal) hypersensitivity [14]: hypersensitivity | mechanical (vF) hypersensitivity [15]: hypersensitivity | heat (52.5 C hotplate) hypersensitivity [16]: hypersensitivity
